Assay results taken from ChEMBL document CHEMBL1155093 (Bioorg Med Chem Lett, 2008).

Tests used:
[1] = target: T1, Nuclear receptor subfamily 1 group I member 2 (Homo sapiens, UniProt O75469); experiment: Induction of PXR transactivation in HepG2 cells; assay type: cell-based
T1 sequence (O75469 whole entry): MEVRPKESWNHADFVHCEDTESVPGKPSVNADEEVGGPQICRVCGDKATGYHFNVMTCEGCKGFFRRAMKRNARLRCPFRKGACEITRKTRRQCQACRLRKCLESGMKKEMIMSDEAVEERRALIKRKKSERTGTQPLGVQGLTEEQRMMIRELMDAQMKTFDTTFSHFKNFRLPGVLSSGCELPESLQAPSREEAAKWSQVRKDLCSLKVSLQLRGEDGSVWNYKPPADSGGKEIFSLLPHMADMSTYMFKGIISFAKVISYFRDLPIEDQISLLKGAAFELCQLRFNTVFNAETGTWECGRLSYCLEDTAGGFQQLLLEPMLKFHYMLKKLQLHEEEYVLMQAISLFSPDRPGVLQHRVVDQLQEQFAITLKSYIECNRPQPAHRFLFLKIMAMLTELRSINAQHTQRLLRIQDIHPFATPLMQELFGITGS
In short: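 HepG2 cells transiently transfected with PXR-pcDNA3 and Cyp3A-Luc reporter, cryopreserved, then thawed into DMEM with 5% charcoal/dextran FBS. Ten concentrations, 1:3 serial dilution, DMSO 0.1% final; 24 h at 37 °C. Luciferase luminescence read. % activation relative to 10 µM rifampicin (total) and DMSO (blank); EC50 and Emax from concentration–%Act plot.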

[2] = target: T1, Nuclear receptor subfamily 1 group I member 2; experiment: Inhibition of refampicin-mediated PXR activation in HepG2 cells; assay type: cell-based
In short: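 HepG2 cells transiently co-transfected with PXR-pcDNA3 and Cyp3A-Luc, cryopreserved and thawed into charcoal/dextran-FBS medium. Co-incubated with 10 µM rifampicin plus compound at ten concentrations (1:3 dilution, 0.1% DMSO final), 24 h at 37 °C; luciferase luminescence. Percent inhibition computed; IC50 and Imax taken from the concentration–%Inh plot.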

Caco-2 = experiment: Cytotoxicity against human Caco-2 cells assessed as viability upto 100 uM by MTT assay; assay type: functional
In short: (§1)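 MTT viability read-out; cells exposed to a concentration range of drug for 48 h. Three separate experiments, each run in triplicate.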

Cytochrome P450 3A4 = Cytochrome P450 3A4 (Homo sapiens, UniProt P08684); experiment: Inhibition of CYP3A4 in human liver microsome; assay type: ADME, microsomes
Chain of Cytochrome P450 3A4 (P08684 whole entry): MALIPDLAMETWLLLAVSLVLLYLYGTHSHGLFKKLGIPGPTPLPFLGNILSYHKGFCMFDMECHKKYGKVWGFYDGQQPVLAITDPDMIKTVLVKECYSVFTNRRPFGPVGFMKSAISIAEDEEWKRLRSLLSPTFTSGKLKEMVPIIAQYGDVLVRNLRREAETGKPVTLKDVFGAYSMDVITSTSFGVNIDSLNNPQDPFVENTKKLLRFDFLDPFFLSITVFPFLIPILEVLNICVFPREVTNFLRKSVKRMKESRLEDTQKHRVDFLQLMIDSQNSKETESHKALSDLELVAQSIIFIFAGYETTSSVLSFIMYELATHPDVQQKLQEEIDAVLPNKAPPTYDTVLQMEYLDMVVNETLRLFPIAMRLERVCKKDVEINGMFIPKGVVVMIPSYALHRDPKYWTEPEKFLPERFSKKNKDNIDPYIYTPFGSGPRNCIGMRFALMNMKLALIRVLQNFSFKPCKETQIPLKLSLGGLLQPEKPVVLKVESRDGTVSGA
In short: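 Pooled human liver microsomes 0.1 mg/mL, midazolam 5 µM, NADPH 1 mM, 5 min reaction. Time-dependent variant: 30 min preincubation without midazolam, then midazolam added for 5 min. 1-Hydroxymidazolam measured against DMSO control; IC50 and maximum inhibition taken from the concentration–%Inh plot.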

[3] = Cytotoxicity against human CRL cells assessed as viability upto 100 uM by MTT assay; assay type: cell-based; settings: read-out: Activity; in short: as §1
LS174T = experiment: Cytotoxicity against human LS174T cells assessed as viability upto 100 uM by MTT assay; assay type: functional; in short: as §1
SK-OV-3 = experiment: Cytotoxicity against human SKOV3 cells assessed as viability upto 100 uM by MTT assay; assay type: functional; in short: as §1

Compound | Activity [1] | inhibition (INH) [2] | Activity (Caco-2) | IC50 (Cytochrome P450 3A4) | viability [3] | Activity (LS174T) | Activity (SK-OV-3)
CC(=O)N1CCN(c2ccc(OCC3COC(C)(c4ccc(Cl)cc4Cl)O3)cc2)CC1 (stereo not drawn) | 10% | 109% | – | – | – | – | –
CC(=O)N1CCN(c2ccc(OC[C@H]3CO[C@@](C)(c4ccc(F)cc4F)O3)cc2)CC1 | 10% | 103% | 98% | > 40 µM | 98% | 98% | 98%
CC(=O)N1CCN(c2ccc(OC[C@H]3CO[C@](Cn4ccnc4)(c4ccc(Cl)cc4Cl)O3)cc2)CC1 [KETOCONAZOLE] | – | – | 65% | – | 65% | 65% | 65%
